We go through 40 compounds from ChEMBL document CHEMBL1139692, “Optimization of pyrimidinyl- and triazinyl-amines as non-nucleoside inhibitors of HIV-1 reverse transcriptase” (Bioorg Med Chem Lett, 2006).

The test system of series [1] is Human immunodeficiency virus 1. Briefly: Antiviral activity against HIV1 3B in MT2 cells. It is filed as functional, organism-based. Conditions: Human immunodeficiency virus 1, 3B. In short, it runs like this:
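HIV-1 IIIB infection of human MT-2 T-cells. Protection was read by MTT colorimetric assay. Curves used triplicate samples at each concentration.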

Series [2] is described as follows: Cytotoxicity against MT2 cells. It is filed as cell-based. Conditions: human. In short, it runs like this: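 Growth of MT-2 cells was measured by MTT colorimetric read-out, run at the same time as the anti-HIV-1 IIIB protection assay.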
Series [3] is described as follows: Ratio of CC50 for MT cells/EC50 for HIV1. It is filed as functional.

Molecules are shown by their SMILES.

In series [1], `COc1ccnc(Nc2ccc(Cl)c(Oc3ccc(C)cc3)c2)n1` registered a 50% effective concentration (EC50) of 10000 nM. The compound further yielded a CC50 in series [2] of over 100000 nM. In the case of `CC(C)=CCOc1cc(Nc2ncccn2)ccc1C#N`, the concentration for a half-maximal effect (EC50) in series [1] stood at 17 nM. Besides, the CC50 in series [2] turned out to be 36 nM. As to `CC(C)=CCOc1cc(Nc2nccc(C)n2)ccc1Cl`, the EC50 in series [1] worked out at 39 nM. In series [2], the CC50 is 150 nM. Consider `Cc1ccnc2c1NC(=O)c1cccnc1N2C1CC1` [NEVIRAPINE], for which, in series [2], the CC50 is over 10000 nM. For `CNc1ncnc(Nc2ccc(Cl)c(OCC=C(C)C)c2)n1`, it took 31 nM to reach a half-maximal effect in series [1] (EC50). This compound also registered a CC50 in series [2] of 3100 nM. Turning to `C/C=C/COc1cc(Nc2nccc(OC)n2)ccc1Cl`, the concentration for a half-maximal effect (EC50) in series [1] is 89 nM. The compound also had a 50% cytotoxic concentration (CC50) in series [2] of 17000 nM. In the case of `Cc1cc(C#N)cc(C)c1Oc1nc(Nc2ccc(C#N)cc2)nc(N)c1Br` [ETRAVIRINE], in series [2], the CC50 is over 1000 nM. `COc1cc(OC)nc(Nc2ccc(C#N)c(OCC=C(C)C)c2)n1` yielded a concentration giving a half-maximal response (EC50) in series [1] of 160 nM. The compound also came in with a half-maximal cytotoxic concentration (CC50) in series [2] of 810 nM. The corresponding values for `CSc1ccnc(Nc2ccc(Cl)c(OCC=C(C)C)c2)n1` are 18 nM and 2800 nM.

`CNc1ccnc(Nc2ccc(Cl)c(OCC=C(C)C)c2)n1` had an EC50 in series [1] of 6 nM. The compound also had a CC50 in series [2] of 690 nM. For `COc1nc(Nc2ccc(C#N)c(OCC=C(C)C)c2)nc(OC)n1`, in series [1], the EC50 was found to be 22 nM. In series [2], this compound gave a CC50 of over 100000 nM. For the same compound, the “Ratio CC50/EC50” value in series [3] is listed as over 1000. Take `CC(C)=CCOc1cc(Nc2nccc(CO)n2)ccc1Cl`: the midpoint of cytotoxicity in series [2], the CC50, lay at 220 nM. In series [1], `CCOc1ccnc(Nc2ccc(Cl)c(OCC=C(C)C)c2)n1` displayed an EC50 of 41 nM. The same compound showed a half-maximal cytotoxic concentration (CC50) in series [2] of 19000 nM. The corresponding values for `COc1nc(N)nc(Nc2ccc(C#N)c(OCC=C(C)C)c2)n1` are 9 nM and 110 nM.

The compound `COc1ccnc(Nc2ccc(Cl)c(Oc3cccc(C)c3)c2)n1` gave a concentration for a half-maximal effect (EC50) in series [1] of 540 nM. This compound gave a half-maximal cytotoxic concentration (CC50) in series [2] of 18000 nM. Taken in the same sequence, the figures for `C/C=C/COc1cc(Nc2ncccn2)ccc1Cl` were 2300 nM and 31000 nM. In series [1], `CC(C)=CCOc1cc(Nc2ncccn2)ccc1Cl` gave an EC50 of 200 nM. Further, the half-maximal cytotoxic concentration (CC50) in series [2] came to 2500 nM.

With `Clc1ccc(Nc2ncccn2)cc1Oc1ccccc1`, the 50% effective concentration (EC50) in series [1] amounted to 13000 nM. The compound also registered a CC50 in series [2] of 30000 nM. Compound `COc1nc(Nc2ccc(Cl)c(OCC=C(C)C)c2)nc(OC)n1` displayed a 50% effective concentration (EC50) in series [1] of 290 nM. The midpoint of cytotoxicity in series [2], the CC50, lay at 20000 nM. Compound `COc1ccnc(Nc2ccc(C#N)c(OCC=C(C)C)c2)n1` returned an EC50 in series [1] of 2 nM. As to `COc1ccnc(Nc2ccc(Cl)c(Sc3ccccc3)c2)n1`, in series [1], the EC50 was determined as 320 nM. The same compound gave a CC50 in series [2] of 21000 nM. The corresponding values for `COc1cc(OC)nc(Nc2ccc(Cl)c(OCC=C(C)C)c2)n1` are 250 nM and 28000 nM. In series [1], `CNc1ccnc(Nc2ccc(C#N)c(OCC=C(C)C)c2)n1` came in with an EC50 of 5 nM. For the same compound, the CC50 in series [2] is 22 nM. Taken in the same sequence, the figures for `CC(C)=CCOc1cc(Nc2ncnc(Cl)n2)ccc1C#N` were 310 nM and over 100000 nM. In series [1], `CC(C)=CCOc1cc(Nc2nccc(N)n2)ccc1Cl` gave an EC50 of 75 nM. The compound further yielded a cytotoxic concentration (CC50) in series [2] of 500 nM. For the compound `COc1nc(Cl)nc(Nc2ccc(Cl)c(OCC=C(C)C)c2)n1`, half-maximal cytotoxicity in series [2] (CC50) was put at 26000 nM. Same read-out and setting: then `O=C1Nc2ccc(Cl)cc2[C@@](C#CC2CC2)(C(F)(F)F)O1` [EFAVIRENZ], with over 100 nM; and `CC(C)=CCOc1cc(Nc2ncnc(Cl)n2)ccc1Cl`, with 45000 nM. Compound `CC(C)=CCOc1cc(Nc2ncnc(N)n2)ccc1C#N` had a half-maximal effective concentration (EC50) in series [1] of 15 nM. This compound came in with a CC50 in series [2] of 200 nM. Taken in the same sequence, the figures for `CC(C)=CCOc1cc(Nc2nc(C)nc(Cl)n2)ccc1Cl` were 12000 nM and 40000 nM. Taken in the same sequence, the figures for `CC(C)=CCOc1cc(Nc2ncnc(N)n2)ccc1Cl` were 390 nM and 48000 nM. In series [2], `COc1ccnc(Nc2ccc(Cl)c(Oc3ccccc3C)c2)n1` gave a CC50 of 13000 nM.

For the compound `COc1ccnc(Nc2ccc(Cl)c(OCC=C(C)C)c2)n1`, the EC50 in series [1] came out at 10 nM. In addition, in series [2], the midpoint of cytotoxicity, the CC50, lay at 9000 nM. The corresponding values for `COc1cc(N)nc(Nc2ccc(Cl)c(OCC=C(C)C)c2)n1` are 3000 nM and 19000 nM. As for `COCc1ccnc(Nc2ccc(Cl)c(OCC=C(C)C)c2)n1`, the cytotoxic concentration (CC50) in series [2] is over 25000 nM. In series [1], `COc1ccnc(Nc2ccc(Cl)c(Oc3ccccc3)c2)n1` registered an EC50 of 2500 nM. In series [2], this compound showed a CC50 of 38000 nM. Taken in the same sequence, the figures for `COc1ncnc(Nc2ccc(Cl)c(OCC=C(C)C)c2)n1` were 31 nM and 18000 nM. `COc1nc(C)nc(Nc2ccc(Cl)c(OCC=C(C)C)c2)n1` had an EC50 in series [1] of 100 nM. The CC50 in series [2] is 12000 nM. The compound `CSc1ncnc(Nc2ccc(C#N)c(OCC=C(C)C)c2)n1` returned an EC50 in series [1] of 5 nM. In series [2], this compound had a half-maximal cytotoxic concentration (CC50) of 8400 nM. Further, the “Ratio CC50/EC50” value in series [3] was over 1000.

Take `CCc1ccnc(Nc2ccc(Cl)c(OCC=C(C)C)c2)n1`: the EC50 in series [1] was determined as 16 nM. The half-maximal cytotoxic concentration (CC50) in series [2] came out at 330 nM.

As a reminder, the EC50 is the concentration giving half of the maximal effect. What is called CC50 is the concentration giving 50% cytotoxicity. A higher CC50 goes with better tolerance by the cells.
